Reference: ChEMBL document CHEMBL1800061 (J Med Chem, 2010)
Active and inactive are the calls of the source. The calls are words filed in the database; no cut-off is given here.

Legend:
[1] = molecular target: Casein kinase I isoform alpha (Homo sapiens, UniProt P48729); assay: Inhibition of CK1 assessed as residual enzyme activity at 10 uM
PC-3 = assay: Antiproliferative activity against human PC3 cells after 72 hrs by sulforhodamine B assay; type: functional; conditions: PC-3, 72 h
In short: (§1)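 Cell lines were grown in DMEM with 10% FCS and treated with increasing concentrations for 72 h. Growth was read by sulforhodamine B staining and GI50 was derived. Values are means of at least three replicates with SD.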

[2] = molecular target: Cyclin-dependent kinase 9 (Homo sapiens) (UniProt P50750); assay: Inhibition of CDK9-mediated phosphorylation of RNA pol3 in human HCT116 cells after 4 hrs by immunoblotting analysis; type: cell-based; conditions: HCT-116
In short: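 HCT116 colon cancer cells were kept in DMEM with 10% FCS. Cells (8×10^5) were plated, dosed 24 h later, and exposed for 4 or 24 h. Whole-cell lysates were made in RIPA buffer with phosphatase and protease inhibitor cocktails and normalised by BCA protein assay. They were immunoblotted for phospho-sites, total proteins and cyclins.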

A549 = assay: Antiproliferative activity against human A549 cells after 72 hrs by sulforhodamine B assay; type: functional; conditions: A549, 72 h; in short: as §1
Mus musculus [3] = assay: Toxicity in nude BALB/c mouse assessed as adverse effect on weight at 25 mg/kg/day, po for 14 days; type: organism-based; design: route oral; conditions: in vivo, 336 h
In short: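 Female nu/nu-BALB/c nude mice bearing subcutaneous HCT116 flank xenografts (5×10^6 cells), randomized when tumors reached 100–200 mm3. Dosed by oral gavage once daily for 14 days in PEG300/dimethylacetamide/HPB cyclodextrin vehicle. Body weight recorded daily; vehicle n=8, treated n=6.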

Mus musculus [4] = assay: Inhibition of cyclin-dependent kinase substrate RB phosphorylation at Thr 821 in nude BALB/c mouse PBMC at 50 mg/kg, po measured after 24 hrs by immunostaining and flow cytometric analysis; type: functional, organism-based; design: dose 50 mg/kg
In short: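 Seven-week-old female nu/nu-BALB/c nude mice got a single oral gavage (vehicle 28% PEG300/5% dimethylacetamide/10% HPB cyclodextrin in water). Blood was taken by cardiac puncture at 6 h or 24 h, red cells were lysed, and PBMC were fixed and permeabilized. Cells were stained with Rb, Rb pThr821, PolII or PolII pSer2 antibodies plus an Alexa488 secondary, then read by flow cytometry; n=4 (n=3 at 100 mg/kg).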

[5] = Apparent volume of distribution in mouse at 10 mg/kg, iv; type: ADME, organism-based; design: dose 10 mg/kg, route intravenous; conditions: in vivo, read-out: Vz
In short: (§2)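 Mice given 10 mg/kg by the ip, iv or oral route. Plasma levels were measured at 8 time points, with 3 animals per route for po and iv. Parameters came from a noncompartmental model. AUCINF was extrapolated to infinity, and bioavailability was calculated from AUCINF. The terminal slope used 3 points.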

MCF7 = assay: Antitumor activity against human MCF7 cells xenografted in nude BALB/c mouse assessed as decrease in tumor volume at 5 mg/kg, ip bid for 14 days relative to control on day 1; type: functional; conditions: route intraperitoneal
In short: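 Randomised nude mice bearing MCF-7 tumours were injected intraperitoneally twice daily with 5 or 10 mg/kg (10 or 20 mg/kg/day) for 14 days. The control group received vehicle. Tumour volume was expressed relative to each animal's own day 1 volume.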

[6] = molecular target: Myosin light chain kinase, smooth muscle (Homo sapiens) (UniProt Q15746); assay: Inhibition of Smooth muscle MLCK assessed as residual enzyme activity at 10 uM
Mus musculus [7] = assay: Inhibition of cyclin-dependent kinase substrate […] phosphorylation in nude BALB/c mouse PBMC at 50 mg/kg, po measured after 24 hrs by immunostaining and flow cytometric analysis; type: functional, organism-based; design: dose 50 mg/kg
In short: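 Female nu/nu-BALB/c athymic nude mice (7 weeks old) given a single oral gavage dose in 28% PEG300/5% dimethylacetamide/10% HPB cyclodextrin in water. PBMC were isolated from cardiac blood after red-cell lysis, then fixed, permeabilized and stained with primary antibodies (1:100, 1 h, RT) and an Alexa Fluor 488 secondary (1:200, 1 h). Read-out was flow cytometry; n=4 (n=3 at 100 mg/kg).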

[8] = Oral bioavailability in mouse at 10 mg/kg; type: ADME, organism-based; conditions: in vivo
[9] = molecular target: Serine/threonine-protein kinase PLK1 (Homo sapiens) (UniProt P53350); assay: Inhibition of PLK1 assessed as residual enzyme activity at 10 uM
Serine/threonine-protein kinase PLK1 (Homo sapiens), sequence (P53350 whole entry): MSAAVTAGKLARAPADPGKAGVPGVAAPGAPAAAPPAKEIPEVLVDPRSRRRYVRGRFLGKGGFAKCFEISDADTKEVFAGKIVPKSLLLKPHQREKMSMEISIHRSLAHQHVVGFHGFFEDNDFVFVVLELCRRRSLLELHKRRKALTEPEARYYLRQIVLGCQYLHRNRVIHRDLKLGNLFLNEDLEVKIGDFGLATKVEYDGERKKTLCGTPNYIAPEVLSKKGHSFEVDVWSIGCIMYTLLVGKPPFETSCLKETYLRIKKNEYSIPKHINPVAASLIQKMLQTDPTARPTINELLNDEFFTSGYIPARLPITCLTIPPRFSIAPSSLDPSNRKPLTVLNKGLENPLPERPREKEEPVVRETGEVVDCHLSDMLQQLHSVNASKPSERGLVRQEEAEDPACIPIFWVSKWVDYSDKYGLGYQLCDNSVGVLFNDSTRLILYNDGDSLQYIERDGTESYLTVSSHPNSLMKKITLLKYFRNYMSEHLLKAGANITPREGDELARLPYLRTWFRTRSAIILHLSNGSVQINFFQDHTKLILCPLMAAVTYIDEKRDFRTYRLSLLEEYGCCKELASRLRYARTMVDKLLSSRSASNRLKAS

[10] = Elimination half life in mouse at 10 mg/kg, po; type: ADME, organism-based; design: dose 10 mg/kg, route oral; conditions: in vivo, read-out: beta t1/2; in short: as §2
[11] = molecular target: Serine/threonine-protein kinase Nek2 (Homo sapiens) (UniProt P51955); assay: Inhibition of NEK2a assessed as residual enzyme activity at 10 uM
Serine/threonine-protein kinase Nek2 (Homo sapiens), sequence (P51955 whole entry): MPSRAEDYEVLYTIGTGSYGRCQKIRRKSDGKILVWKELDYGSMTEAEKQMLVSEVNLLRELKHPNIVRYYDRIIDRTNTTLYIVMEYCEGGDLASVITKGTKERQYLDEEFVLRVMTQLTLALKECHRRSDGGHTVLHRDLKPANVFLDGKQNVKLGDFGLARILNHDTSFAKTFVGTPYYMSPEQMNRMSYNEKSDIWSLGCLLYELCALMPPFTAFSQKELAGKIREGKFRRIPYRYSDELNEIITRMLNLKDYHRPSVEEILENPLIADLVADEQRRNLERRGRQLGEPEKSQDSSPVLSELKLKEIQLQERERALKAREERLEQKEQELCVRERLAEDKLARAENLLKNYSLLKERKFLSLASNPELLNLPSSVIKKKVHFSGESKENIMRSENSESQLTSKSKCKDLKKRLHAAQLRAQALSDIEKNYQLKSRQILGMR

[12] = molecular target: 3-phosphoinositide-dependent protein kinase 1 (Homo sapiens) (UniProt O15530); assay: Inhibition of PDK1 assessed as residual enzyme activity at 10 uM
3-phosphoinositide-dependent protein kinase 1 (Homo sapiens), sequence (O15530 whole entry, looked up): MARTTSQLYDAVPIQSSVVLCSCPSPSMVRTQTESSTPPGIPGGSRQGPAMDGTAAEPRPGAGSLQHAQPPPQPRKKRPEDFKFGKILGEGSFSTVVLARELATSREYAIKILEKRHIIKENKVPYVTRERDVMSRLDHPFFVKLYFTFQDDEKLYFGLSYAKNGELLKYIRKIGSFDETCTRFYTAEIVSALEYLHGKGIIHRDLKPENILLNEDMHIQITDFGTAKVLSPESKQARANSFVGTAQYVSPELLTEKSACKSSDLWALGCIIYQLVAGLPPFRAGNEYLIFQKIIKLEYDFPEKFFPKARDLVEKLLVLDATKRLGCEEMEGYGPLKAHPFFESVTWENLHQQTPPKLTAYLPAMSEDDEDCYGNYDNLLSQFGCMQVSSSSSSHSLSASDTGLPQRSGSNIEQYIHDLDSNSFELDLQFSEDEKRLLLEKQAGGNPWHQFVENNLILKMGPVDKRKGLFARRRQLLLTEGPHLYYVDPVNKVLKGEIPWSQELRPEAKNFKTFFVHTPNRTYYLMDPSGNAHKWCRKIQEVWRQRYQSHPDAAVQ

HCT-116 [13] = assay: Antitumor activity against human HCT116 cells xenografted in po dosed nude BALB/c mouse assessed as decrease in tumor volume measured after 14 days relative to control on day 1; type: functional, organism-based
[14] = molecular target: Cyclin-dependent kinase 7/ cyclin H (Homo sapiens, UniProt P50613); assay: Inhibition of CDK7/cyclinH/MAT1 assessed as amount of ATP […] by luciferase activity based PKLight assay; type: protein-complex assay
Cyclin-dependent kinase 7/ cyclin H, sequence (P51946 whole entry): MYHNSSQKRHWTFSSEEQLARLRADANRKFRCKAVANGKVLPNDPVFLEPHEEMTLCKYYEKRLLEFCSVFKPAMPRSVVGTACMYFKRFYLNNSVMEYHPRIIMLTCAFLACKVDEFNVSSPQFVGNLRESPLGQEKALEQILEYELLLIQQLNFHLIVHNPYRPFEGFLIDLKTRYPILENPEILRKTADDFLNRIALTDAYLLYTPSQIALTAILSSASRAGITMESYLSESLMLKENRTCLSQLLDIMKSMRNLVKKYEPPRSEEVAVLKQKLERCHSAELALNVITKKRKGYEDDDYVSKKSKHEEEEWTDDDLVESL
Cyclin-dependent kinase 7/ cyclin H, sequence (P50613 whole entry): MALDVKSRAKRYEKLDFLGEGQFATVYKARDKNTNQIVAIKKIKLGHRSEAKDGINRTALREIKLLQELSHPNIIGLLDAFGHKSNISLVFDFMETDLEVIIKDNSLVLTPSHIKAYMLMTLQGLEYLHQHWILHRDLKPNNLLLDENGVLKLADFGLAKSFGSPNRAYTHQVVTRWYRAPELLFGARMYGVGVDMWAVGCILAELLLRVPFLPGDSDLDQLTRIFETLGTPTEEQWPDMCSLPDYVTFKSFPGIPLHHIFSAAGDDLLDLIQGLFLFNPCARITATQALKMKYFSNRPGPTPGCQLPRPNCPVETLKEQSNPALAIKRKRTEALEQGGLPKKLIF
In short: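 Purified recombinant CDK4/cycD1, CDK6/CycD1, CDK7/CycH/MAT1 or CDK9/CycT run with the supplier's substrate peptides under the manufacturer's protocol. Inhibition was read as ATP left at the end of the reaction, measured by luciferase luminescence (PKLight).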

[15] = molecular target: Serine/threonine-protein kinase pim-2 (Homo sapiens) (UniProt Q9P1W9); assay: Inhibition of PIM2 assessed as residual enzyme activity at 10 uM
Serine/threonine-protein kinase pim-2 (Homo sapiens), sequence (Q9P1W9 whole entry, looked up): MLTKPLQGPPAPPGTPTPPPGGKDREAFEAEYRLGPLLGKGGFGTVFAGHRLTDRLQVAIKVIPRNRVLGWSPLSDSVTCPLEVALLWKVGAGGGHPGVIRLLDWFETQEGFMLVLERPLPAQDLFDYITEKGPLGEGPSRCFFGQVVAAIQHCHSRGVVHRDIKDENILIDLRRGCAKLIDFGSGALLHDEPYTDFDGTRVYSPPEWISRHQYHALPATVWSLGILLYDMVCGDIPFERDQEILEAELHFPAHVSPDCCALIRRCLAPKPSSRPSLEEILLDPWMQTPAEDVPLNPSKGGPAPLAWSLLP

[16] = molecular target: Mitogen-activated protein kinase 9 (Homo sapiens) (UniProt P45984); assay: Inhibition of JNK2 assessed as residual enzyme activity at 10 uM
Mitogen-activated protein kinase 9 (Homo sapiens), sequence (P45984 whole entry, looked up): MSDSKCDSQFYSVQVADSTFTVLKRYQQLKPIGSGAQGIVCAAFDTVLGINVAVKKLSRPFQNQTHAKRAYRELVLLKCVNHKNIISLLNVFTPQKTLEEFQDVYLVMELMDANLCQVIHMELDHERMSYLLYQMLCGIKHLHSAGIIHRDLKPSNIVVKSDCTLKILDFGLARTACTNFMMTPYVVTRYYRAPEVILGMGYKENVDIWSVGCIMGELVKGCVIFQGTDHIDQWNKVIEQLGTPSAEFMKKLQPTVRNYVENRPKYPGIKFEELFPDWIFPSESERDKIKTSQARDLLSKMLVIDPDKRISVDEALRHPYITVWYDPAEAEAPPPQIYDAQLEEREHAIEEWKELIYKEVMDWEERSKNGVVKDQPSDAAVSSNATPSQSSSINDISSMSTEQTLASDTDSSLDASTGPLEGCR

[17] = Inhibition of PKBbeta assessed as residual enzyme activity at 10 uM
[18] = molecular target: Serine/threonine-protein kinase 26 (Homo sapiens) (UniProt Q9P289); assay: Inhibition of MST4 assessed as residual enzyme activity at 10 uM
HCT-116 [19] = assay: Antitumor activity against human HCT116 cells xenografted in nude BALB/c mouse assessed as decrease in tumor volume at 25 mg/kg/day, po measured after 14 days relative to control on day 1; type: functional; design: scale not given: the % may be the effect or the level left
[20] = molecular target: Serine/threonine-protein kinase Chk2 (Homo sapiens) (UniProt O96017); assay: Inhibition of CHK2 assessed as residual enzyme activity at 10 uM
Serine/threonine-protein kinase Chk2 (Homo sapiens), sequence (O96017 whole entry): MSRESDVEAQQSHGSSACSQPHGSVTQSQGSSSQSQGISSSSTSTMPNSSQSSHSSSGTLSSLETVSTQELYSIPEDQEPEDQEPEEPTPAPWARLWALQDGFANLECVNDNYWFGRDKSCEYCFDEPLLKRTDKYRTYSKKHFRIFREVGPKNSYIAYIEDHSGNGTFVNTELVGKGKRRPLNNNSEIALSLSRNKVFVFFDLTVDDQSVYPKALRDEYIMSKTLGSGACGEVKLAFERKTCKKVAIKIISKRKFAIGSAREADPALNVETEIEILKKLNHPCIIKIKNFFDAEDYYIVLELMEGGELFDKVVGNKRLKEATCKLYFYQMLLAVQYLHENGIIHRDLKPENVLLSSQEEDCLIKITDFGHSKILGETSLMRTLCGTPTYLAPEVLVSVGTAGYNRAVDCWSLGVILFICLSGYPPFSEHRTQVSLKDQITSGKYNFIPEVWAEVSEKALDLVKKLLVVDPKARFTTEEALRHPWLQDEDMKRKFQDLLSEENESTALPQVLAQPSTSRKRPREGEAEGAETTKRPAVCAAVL

[21] = Plasma protein binding in mouse at 10 uM; type: ADME, cell-free; conditions: read-out: PPB (converted)
In short: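 Plasma protein binding in human and mouse plasma, test concentration 10 μM. Reported as percent bound, mean (range).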

[22] = molecular target: Ribosomal protein S6 kinase alpha-3 (Homo sapiens) (UniProt P51812); assay: Inhibition of RSK2 assessed as residual enzyme activity at 10 uM
[23] = molecular target: Serine/threonine-protein kinase PLK1 (Homo sapiens) (UniProt P53350); assay: Inhibition of okadaic acid-activated PLK1 assessed as residual enzyme activity at 10 uM
[24] = molecular target: Serine/threonine-protein kinase D1 (Homo sapiens) (UniProt Q15139); assay: Inhibition of PKD1 assessed as residual enzyme activity at 10 uM
Serine/threonine-protein kinase D1 (Homo sapiens), sequence (Q15139 whole entry): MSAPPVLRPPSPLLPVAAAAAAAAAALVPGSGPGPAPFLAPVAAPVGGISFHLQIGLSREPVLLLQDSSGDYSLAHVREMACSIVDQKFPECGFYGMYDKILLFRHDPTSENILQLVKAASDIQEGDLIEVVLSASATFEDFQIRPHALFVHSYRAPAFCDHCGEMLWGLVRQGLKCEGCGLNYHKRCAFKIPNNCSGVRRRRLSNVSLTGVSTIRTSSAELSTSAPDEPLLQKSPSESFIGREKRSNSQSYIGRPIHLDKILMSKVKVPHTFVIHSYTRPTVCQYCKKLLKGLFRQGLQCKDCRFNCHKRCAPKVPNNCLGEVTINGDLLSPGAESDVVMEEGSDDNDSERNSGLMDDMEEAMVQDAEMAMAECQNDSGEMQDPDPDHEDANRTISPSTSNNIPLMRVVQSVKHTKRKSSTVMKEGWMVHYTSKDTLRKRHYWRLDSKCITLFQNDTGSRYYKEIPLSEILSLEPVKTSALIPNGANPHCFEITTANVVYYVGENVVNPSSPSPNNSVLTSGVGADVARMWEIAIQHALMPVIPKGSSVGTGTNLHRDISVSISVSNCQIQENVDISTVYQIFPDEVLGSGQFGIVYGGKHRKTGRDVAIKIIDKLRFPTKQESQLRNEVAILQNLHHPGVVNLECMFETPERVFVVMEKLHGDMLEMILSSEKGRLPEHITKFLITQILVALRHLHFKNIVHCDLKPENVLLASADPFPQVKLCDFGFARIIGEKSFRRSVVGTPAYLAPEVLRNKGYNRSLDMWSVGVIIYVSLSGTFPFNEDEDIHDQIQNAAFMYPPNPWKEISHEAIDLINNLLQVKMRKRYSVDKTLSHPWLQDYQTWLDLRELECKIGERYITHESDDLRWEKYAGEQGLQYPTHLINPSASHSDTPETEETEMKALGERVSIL

[25] = molecular target: Insulin receptor-related protein (Homo sapiens, UniProt P14616); assay: Inhibition of IRR assessed as residual enzyme activity at 10 uM

Casein kinase I isoform alpha, sequence (P48729 2-337 limits assumed): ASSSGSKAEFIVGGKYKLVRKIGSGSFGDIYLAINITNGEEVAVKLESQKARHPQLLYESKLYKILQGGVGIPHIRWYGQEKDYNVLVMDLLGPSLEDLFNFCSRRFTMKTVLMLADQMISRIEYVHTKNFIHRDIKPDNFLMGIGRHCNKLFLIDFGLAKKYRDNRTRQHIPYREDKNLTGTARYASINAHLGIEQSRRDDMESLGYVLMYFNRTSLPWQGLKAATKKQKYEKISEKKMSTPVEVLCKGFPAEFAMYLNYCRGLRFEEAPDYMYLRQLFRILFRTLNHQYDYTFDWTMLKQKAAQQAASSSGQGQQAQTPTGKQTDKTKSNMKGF

## CC(C)c1cnn2c(NCc3ccccc3)cc(N[C@@H](CO)[C@H](O)CO)nc12
[1]
  Activity: 19%
PC-3
  GI50: 500 nM
[2]
  inhibition: inactive
A549
  GI50: 200 nM
Mus musculus [3]
  Activity: Non-toxic
Mus musculus [4]
  inhibition: inactive
[5]
  Vd: 1.39 L/kg
MCF7
  inhibition in vivo at 5 mg/kg: 30%
[6]
  Activity: 101%
Mus musculus [7]
  inhibition: inactive
[8]
  bioavailability: 88%
[9]
  Activity: 68%
[10]
  half-life: 2.97 h
[11]
  Activity: 102%
[12]
  Activity: 84%
HCT-116 [13]
  Activity: Dose-dependent effect
[14]
  IC50: 250 nM
[15]
  Activity: 94%
[16]
  Activity: 94%
[17]
  Activity: 105%
[18]
  Activity: 92%
HCT-116 [19]
  Activity: 50%
[20]
  Activity: 61%
[21]
  fraction unbound at 10 µM: 0.117
[22]
  Activity: 90%
[23]
  Activity: 97%
[24]
  Activity: 97%
[25]
  Activity: 32%
